From ChEMBL document CHEMBL1141317, “Pavietin, a coumarin from Aesculus pavia with antifungal activity” (2007)

Columns and labels:
[1] = test system: Alternaria alternata; assay: Antifungal activity against Alternaria alternata assessed as mycelial growth at 100 umol/L by filter disk method relative to control; assay type: functional; conditions: in the assay text read “by incorporation into growth medium” for “by filter disk method”
Outline: (§1)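 Agar-incorporation assay rather than disk. Compound in a few drops of DMSO, ultrafiltered and added to autoclaved, still-molten PDA at 50, 100 or 200 μmol L⁻¹. 1 cm mycelial plugs inoculated, 40 dishes per treatment per species. Grown 3 days at 22 °C in darkness. Mycelial growth expressed as % of DMSO-only controls (100%). Student–Neumann–Keuls test, p = 0.05.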

[2] = test system: Guignardia aesculi; assay: Antifungal activity against Guignardia aesculi assessed as mycelial growth at 1.5 mg/disk by filter disk method relative to control; assay type: functional
Outline: (§2)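 Compound dissolved in a few drops of absolute EtOH and loaded onto 5 mm paper disks at 0.15, 1.5 or 15 mg per disk. Disks placed on PDA in 12 cm Petri dishes, 30 dishes per treatment per species. Inhibition zones measured in mm after 3 days at 27 °C. EtOH-only disk as control. Growth given as % of control (100%). Student–Neumann–Keuls test, p = 0.05.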

[3] = test system: Trichoderma viride; assay: Antifungal activity against Trichoderma viride assessed as mycelial growth at 200 umol/L by filter disk method relative to control; assay type: functional; conditions: in the assay text read “by incorporation into growth medium” for “by filter disk method”; outline: as §1
[4] = Antifungal activity against Rhizopus stolonifer assessed as mycelial growth at 100 umol/L […] relative to control; assay type: functional; outline: as §1
[5] = test system: Fulvia fulva; assay: Antifungal activity against Cladosporium fulvum assessed as mycelial growth at 100 umol/L by filter disk method relative to control; assay type: functional; conditions: in the assay text read “by incorporation into PDA growth medium” for “by filter disk method”; outline: as §1
[6] = test system: Guignardia aesculi; assay: Antifungal activity against Guignardia aesculi assessed as mycelial growth at 200 umol/L by filter disk method relative to control; assay type: functional; conditions: in the assay text read “by incorporation into growth medium” for “by filter disk method”; outline: as §1
[7] = test system: Polyporus; assay: Antifungal activity against Polyporus marginatus assessed as mycelial growth at 50 umol/L by filter disk method relative to control; assay type: functional; conditions: in the assay text read “by incorporation into growth medium” for “by filter disk method”; outline: as §1
[8] = Antifungal activity against Polyporus marginatus assessed as mycelial growth at 200 umol/L by filter disk method relative to control; assay type: functional; conditions: in the assay text read “by incorporation into growth medium” for “by filter disk method”; outline: as §1
[9] = test system: Alternaria dianthi; assay: Antifungal activity against Alternaria dianthi assessed as mycelial growth at 100 umol/L by filter disk method relative to control; assay type: functional; conditions: in the assay text read “by incorporation into growth medium” for “by filter disk method”; outline: as §1
[10] = test system: Botrytis; assay: Antifungal activity against Botrytis cinerea assessed as mycelial growth at 50 umol/L by filter disk method relative to control; assay type: functional; conditions: in the assay text read “by incorporation into PDA growth medium” for “by filter disk method”; outline: as §1
[11] = test system: Penicillium expansum; assay: Antifungal activity against Penicillium expansum assessed as mycelial growth at 50 umol/L […] relative to control; assay type: functional; outline: as §1
[12] = test system: Botrytis; assay: Antifungal activity against Botrytis cinerea assessed as mycelial growth at 100 umol/L by filter disk method relative to control; assay type: functional; conditions: in the assay text read “by incorporation into PDA growth medium” for “by filter disk method”; outline: as §1
[13] = test system: Globisporangium ultimum; assay: Antifungal activity against Pythium ultimum assessed as mycelial growth at 15 mg/disk by filter disk method relative to control; assay type: functional; outline: as §2
[14] = test system: Fusarium oxysporum f. sp. dianthi; assay: Antifungal activity against Fusarium oxysporum dianthi assessed as mycelial growth at 100 umol/L by […] relative to control; assay type: functional; outline: as §1
[15] = test system: Fusarium basilici; assay: Antifungal activity against Fusarium basilici assessed as mycelial growth at 15 mg/disk by filter disk method relative to control
[16] = test system: Trichoderma viride; assay: Antifungal activity against Trichoderma viride assessed as mycelial growth at 50 umol/L by filter disk method relative to control; assay type: functional; conditions: in the assay text read “by incorporation into growth medium” for “by filter disk method”; outline: as §1
[17] = test system: Trichoderma viride; assay: Antifungal activity against Trichoderma viride assessed as mycelial growth at 100 umol/L by filter disk method relative to control; assay type: functional; conditions: in the assay text read “by incorporation into growth medium” for “by filter disk method”; outline: as §1
[18] = test system: Fulvia fulva; assay: Antifungal activity against Cladosporium fulvum assessed as mycelial growth at 50 umol/L by filter disk method relative to control; assay type: functional; conditions: in the assay text read “by incorporation into PDA growth medium” for “by filter disk method”; outline: as §1
[19] = test system: Fusarium oxysporum f. sp. dianthi; assay: Antifungal activity against Fusarium oxysporum dianthi assessed as mycelial growth at 200 umol/L by […] relative to control; assay type: functional; outline: as §1
[20] = test system: Alternaria dianthi; assay: Antifungal activity against Alternaria dianthi assessed as mycelial growth at 50 umol/L by filter disk method relative to control; assay type: functional; conditions: in the assay text read “by incorporation into growth medium” for “by filter disk method”; outline: as §1
[21] = test system: Aspergillus niger; assay: Antifungal activity against Aspergillus niger assessed as mycelial growth at 100 umol/L by filter disk method relative to control; assay type: functional; conditions: in the assay text read “by incorporation into growth medium” for “by filter disk method”; outline: as §1
[22] = test system: Fusarium basilici; assay: Antifungal activity against Fusarium basilici assessed as mycelial growth at 1.5 mg/disk by filter disk method relative to control
[23] = test system: Botrytis; assay: Antifungal activity against Botrytis cinerea assessed as mycelial growth at 200 umol/L by filter disk method relative to control; assay type: functional; conditions: in the assay text read “by incorporation into PDA growth medium” for “by filter disk method”; outline: as §1
[24] = test system: Guignardia aesculi; assay: Antifungal activity against Guignardia aesculi assessed as mycelial growth at 0.15 mg/disk by filter disk method relative to control; assay type: functional; outline: as §2
[25] = test system: Penicillium expansum; assay: Antifungal activity against Penicillium expansum assessed as mycelial growth at 200 umol/L […] relative to control; assay type: functional; outline: as §1
[26] = Antifungal activity against Fusarium oxysporum dianthi assessed as mycelial growth at 50 umol/L […] relative to control; assay type: functional; conditions: Fusarium oxysporum f. sp. dianthi; outline: as §1
[27] = test system: Alternaria dianthi; assay: Antifungal activity against Alternaria dianthi assessed as mycelial growth at 200 umol/L by filter disk method relative to control; assay type: functional; conditions: in the assay text read “by incorporation into growth medium” for “by filter disk method”; outline: as §1
[28] = test system: Guignardia aesculi; assay: Antifungal activity against Guignardia aesculi assessed as mycelial growth at 50 umol/L by […] relative to control; assay type: functional; outline: as §1
[29] = test system: Rhizopus stolonifer; assay: Antifungal activity against Rhizopus stolonifer assessed as mycelial growth at 200 umol/L […] relative to control; assay type: functional; outline: as §1
[30] = test system: Aspergillus niger; assay: Antifungal activity against Aspergillus niger assessed as mycelial growth at 200 umol/L by filter disk method relative to control; assay type: functional; conditions: in the assay text read “by incorporation into growth medium” for “by filter disk method”; outline: as §1
[31] = test system: Aspergillus niger; assay: Antifungal activity against Aspergillus niger assessed as mycelial growth at 50 umol/L by filter disk method relative to control; assay type: functional; conditions: in the assay text read “by incorporation into growth medium” for “by filter disk method”; outline: as §1
[32] = test system: Globisporangium ultimum; assay: Antifungal activity against Pythium ultimum assessed as mycelial growth at 0.15 mg/disk by filter disk method relative to control; assay type: functional; outline: as §2
[33] = test system: Guignardia aesculi; assay: Antifungal activity against Guignardia aesculi assessed as mycelial growth at 100 umol/L by filter disk method relative to control; assay type: functional; conditions: in the assay text read “by incorporation into the growth medium” for “by filter disk method”; outline: as §1
[34] = test system: Penicillium expansum; assay: Antifungal activity against Penicillium expansum assessed as mycelial growth at 100 umol/L […] relative to control; assay type: functional; outline: as §1
[35] = test system: Alternaria alternata; assay: Antifungal activity against Alternaria alternata assessed as mycelial growth at 200 umol/L by filter disk method relative to control; assay type: functional; conditions: in the assay text read “by incorporation into growth medium” for “by filter disk method”; outline: as §1
[36] = test system: Alternaria alternata; assay: Antifungal activity against Alternaria alternata assessed as mycelial growth at 50 umol/L by filter disk method relative to control; assay type: functional; conditions: in the assay text read “by incorporation into growth medium” for “by filter disk method”; outline: as §1
[37] = test system: Fulvia fulva; assay: Antifungal activity against Cladosporium fulvum assessed as mycelial growth at 200 umol/L […] relative to control; assay type: functional; outline: as §1
[38] = test system: Globisporangium ultimum; assay: Antifungal activity against Pythium ultimum assessed as mycelial growth at 1.5 mg/disk by filter disk method relative to control; assay type: functional; outline: as §2
[39] = test system: Fusarium basilici; assay: Antifungal activity against Fusarium basilici assessed as mycelial growth at 0.15 mg/disk by filter disk method relative to control
[40] = test system: Polyporus; assay: Antifungal activity against Polyporus marginatus assessed as mycelial growth at 100 umol/L by filter disk method relative to control; assay type: functional; conditions: in the assay text read “by incorporation into growth medium” for “by filter disk method”; outline: as §1
[41] = test system: Guignardia aesculi; assay: Antifungal activity against Guignardia aesculi assessed as mycelial growth at 15 mg/disk by filter disk method relative to control; assay type: functional; outline: as §2
[42] = test system: Rhizopus stolonifer; assay: Antifungal activity against Rhizopus stolonifer assessed as mycelial growth at 50 umol/L by […] relative to control; assay type: functional; outline: as §1

CC[C@@H](CO)COc1cc2c(C)cc(=O)oc2cc1O [PAVIETIN]
Activity [1]: 80.2%
Activity [2]: 64%
Activity [3]: 61.5%
Activity [4]: 71.3%
Activity [5]: 78.3%
Activity [6]: 20.7%
Activity [7]: 93.6%
Activity [8]: 76.1%
Activity [9]: 77%
Activity [10]: 78.8%
Activity [11]: 68.8%
Activity [12]: 64.6%
Activity [13]: 78%
Activity [14]: 83.3%
Activity [15]: 59%
Activity [16]: 78.8%
Activity [17]: 70.4%
Activity [18]: 88.6%
Activity [19]: 66.9%
Activity [20]: 89.5%
Activity [21]: 68.6%
Activity [22]: 76.4%
Activity [23]: 51.4%
Activity [24]: 85.3%
Activity [25]: 29.9%
Activity [26]: 91.8%
Activity [27]: 64.9%
Activity [28]: 84.6%
Activity [29]: 68.1%
Activity [30]: 50%
Activity [31]: 73.2%
Activity [32]: 88.4%
Activity [33]: 46.5%
Activity [34]: 48.4%
Activity [35]: 58.5%
Activity [36]: 86.8%
Activity [37]: 60.8%
Activity [38]: 81.6%
Activity [39]: 87.8%
Activity [40]: 86.2%
Activity [41]: 33.8%
Activity [42]: 82%
